Numbered stars: 1 amine (or outer) side, 2 acyl side, 3 side chain; on linkers, the order of the positions; unused ones are H or OH. Square brackets hold non-standard residues; d marks the D form. Side chains are listed from the residue outwards. Peptide text beside a SMILES is read from it. * marks the point of attachment. X1 = N=C(N)NCCC[C@H](N)CN*; ΔPro = O=C(O)[C@@H]1C=CCN1; Dab = NCC[C@H](N)C(=O)O; CO = O=C([*:1])[*:2]

Data on 6 molecules can be found in ChEMBL document CHEMBL4346745, “Urea moiety as amide bond mimetic in peptide-like inhibitors of VEGF-A165/NRP-1 complex” (Bioorg Med Chem Lett, 2019).

The target in one data set is Neuropilin-1 (Homo sapiens, UniProt O14786). The data set can be described thus: Inhibition of biotinylated human VEGF-A165 binding to recombinant human NRP1 receptor after 2 hrs by chemiluminescence analysis relative to control. In short, it runs like this: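 ELISA-like competition format with chemiluminescent read-out of VEGF-A165 bound to NRP-1 in the presence of test peptidomimetic.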

Data set [1] can be described thus: Retention time in human plasma treated with 1 uM (S)-2-((S)-1-((S)-1-((S)-2-amino-6-(3-((S)-2-amino-5-guanidinopentyl)ureido)hexanoyl)pyrrolidine-2-carbonyl)pyrrolidine-2-carboxamido)-5-guanidinopentanoic acid at 1 uM after 96 hrs by LC-MS analysis. The format is ADME, cell-free. In short, it runs like this:
(§1)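 Compounds incubated in human plasma at 37 °C; aliquots withdrawn at selected time intervals up to 96 h and analysed by RP-HPLC and LC-MS to follow parent loss and the fragments formed.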

Data set [2] in a line: Retention time in human plasma treated with 1 uM (S)-5-guanidino-2-((S)-1-((6S,15S,18R)-1,6,15-triamino-18-(2-aminoethyl)-1-imino-9,16-dioxo-2,8,10,17-tetraazanonadecane)-2,3-dihydro-1H-pyrrole-2-carboxamido)pentanoic acid at 1 uM after 96 hrs by LC-MS analysis. The format is ADME, cell-free. In short, it runs like this:
as §1

A short description of data set [3]: Metabolic stability in human plasma assessed as compound remaining at 1 uM after 96 hrs by RP-HPLC and LC-MS analysis relative to control. The class given is ADME, cell-free. Particulars: read-out: Stability. The procedure, abridged:
as §1

A short description of data set [4]: Drug metabolism in human plasma assessed as (S)-2-amino-6-(3-((S)-2-amino-5-guanidinopentyl)ureido)hexanoic acid metabolite formation at 1 uM after 96 hrs by LC-MS analysis. The class given is ADME, cell-free. In short, it runs like this:
as §1

A short description of data set [5]: Stability in human plasma assessed as enzymatic cleavage of Lys(epsilon)-Arg(U) bond at 1 uM after 96 hrs by LC-MS analysis. The class given is ADME, cell-free. The procedure, abridged:
as §1

Neuropilin-1, sequence (O14786 whole entry): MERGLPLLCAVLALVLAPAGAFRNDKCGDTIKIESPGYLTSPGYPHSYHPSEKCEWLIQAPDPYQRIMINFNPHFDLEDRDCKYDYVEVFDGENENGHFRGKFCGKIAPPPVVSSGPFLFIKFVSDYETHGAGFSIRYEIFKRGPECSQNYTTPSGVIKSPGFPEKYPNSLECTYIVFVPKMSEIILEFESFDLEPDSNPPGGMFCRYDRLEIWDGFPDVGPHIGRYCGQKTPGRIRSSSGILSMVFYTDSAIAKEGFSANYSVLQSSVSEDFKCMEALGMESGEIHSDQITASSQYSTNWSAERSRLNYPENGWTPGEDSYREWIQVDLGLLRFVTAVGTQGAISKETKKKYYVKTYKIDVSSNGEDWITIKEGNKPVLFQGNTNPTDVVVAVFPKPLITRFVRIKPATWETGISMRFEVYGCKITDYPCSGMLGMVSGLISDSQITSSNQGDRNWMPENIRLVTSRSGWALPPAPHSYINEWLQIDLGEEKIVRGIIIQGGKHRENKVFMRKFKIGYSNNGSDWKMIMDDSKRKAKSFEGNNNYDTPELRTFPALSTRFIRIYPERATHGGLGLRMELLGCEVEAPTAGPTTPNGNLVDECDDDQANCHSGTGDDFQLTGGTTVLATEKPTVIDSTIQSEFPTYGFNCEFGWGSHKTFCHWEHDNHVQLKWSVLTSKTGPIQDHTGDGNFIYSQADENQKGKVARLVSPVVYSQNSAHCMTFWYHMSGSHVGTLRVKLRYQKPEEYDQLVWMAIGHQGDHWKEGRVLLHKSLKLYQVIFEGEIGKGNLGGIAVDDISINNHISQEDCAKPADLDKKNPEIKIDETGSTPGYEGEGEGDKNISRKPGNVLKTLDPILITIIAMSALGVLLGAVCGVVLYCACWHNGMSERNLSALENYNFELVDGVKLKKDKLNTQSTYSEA

For the molecule `N=C(N)NCCC[C@H](N)CNC(=O)NCCCC[C@H](N)C(=O)N[C@H](CCN)C(=O)N1C2CCCCC2C[C@H]1C(=O)N[C@@H](CCCNC(=N)N)C(=O)O` (stereo not given in full), on Neuropilin-1, the IC50 came out at 5.4 µM. Consider `N=C(N)NCCC[C@H](N)CNC(=O)NCCCC[C@H](N)C(=O)O`, for which the Retention_time was determined as 3 min in data set [1] and 2.92 min in data set [2]. In the case of `N=C(N)NCCC[C@H](N)CNC(=O)NCCCC[C@H](N)C(=O)N[C@@H](CCN)C(=O)N1CC=C[C@H]1C(=O)O`, the Retention_time in data set [2] is listed as 9.02 min. On the same count and under the same terms, under `N=C(N)NCCC[C@H](NC(=O)[C@@H]1C=CCN1C(=O)[C@@H](N)CCN)C(=O)O` (H-[Dab]-[ΔPro]-Arg-OH) stands 0.98 min.

Take `N=C(N)NCCC[C@H](N)CNC(=O)NCCCC[C@H](N)C(=O)N1CCC[C@H]1C(=O)N1CCC[C@H]1C(=O)N[C@@H](CCCNC(=N)N)C(=O)O` (H-K([CO-X1])PPR-OH): the remaining at 96 h, 1 µM in data set [3] was in the range of 40 to 45%. The Drug metabolism result in data set [4] is recorded as “Metabolite_Detected”. For the same molecule, the Stability result in data set [5] is “Stable”. Also, the IC50 at Neuropilin-1 was 7.7 µM. For the molecule `N=C(N)NCCC[C@H](N)CNC(=O)NCCCC[C@H](N)C(=O)N[C@H](CCN)C(=O)N1CC[C@H]1C(=O)N[C@@H](CCCNC(=N)N)C(=O)O`, the IC50 on Neuropilin-1 is 26 µM.
